Source: article PMC8484140 (Targeted Oncology, 2021)
Entries after “also recorded” stand apart in the source; their conditions may differ.

Legend:
Type in all cases: in vivo, human
[1] = Safety and DLT evaluation
[2] = test system: HR+/HER2− advanced breast cancer; test: Efficacy by RECIST 1.1, Stage I/II patients; details: for Clinical response: CR (number of patients) / Clinical response: PD (number of patients) / Clinical response: PR (number of patients) / Clinical response: SD (number of patients): with exemestane in Stage II
[3] = test system: HR+/HER2− advanced breast cancer; test: Efficacy by RECIST 1.1, additional 21 patients
Procedure, shortened: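 Additional cohort of 21 postmenopausal women aged ≤65 years. All had ER- and/or PR-positive (>1%) disease, ECOG 0–1 and progression after letrozole/anastrozole, with no prior HDAC inhibitor. […] Response was assessed by RECIST 1.1, with CR/PR confirmed at least 4 weeks after the initial response.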

[4] = Stage I, 5 mg/week monotherapy, n=12
[5] = Stage I, 7 mg/week monotherapy, n=3
[6] = most common grade 3/4 AEs, 19 dose-escalation patients, stage not stated

Q: With Nc1ccccc1NC(=O)c1ccc(CNC(=O)OCc2cccnc2)cc1 [Entinostat] as the compound, how does the “Diarrhea, entinostat-related AE of all grades” value [1, 4] read?
A: 0 No. (%)

Q: And the “Fatigue, entinostat-related AE of all grades” value [1, 4]?
A: 2 (16.7) No. (%)

Q: And the “Flatulence, entinostat-related AE of all grades” value [1, 4]?
A: 2 (16.7) No. (%)

Q: And the “Headache, entinostat-related AE of all grades” value [1, 4]?
A: 3 (25) No. (%)

Q: And the “Hypoalbuminemia, entinostat-related AE of all grades” value [1, 4]?
A: 0 No. (%)

Q: And the “Hypocalcemia, entinostat-related AE of all grades” value [1, 4]?
A: 0 No. (%)

Q: And the “Hypokalemia, entinostat-related AE of all grades” value [1, 4]?
A: 0 No. (%)

Q: And the “Hypoproteinemia, entinostat-related AE of all grades” value [1, 4]?
A: 0 No. (%)

Q: And the “LDH increase, entinostat-related AE of all grades” value [1, 4]?
A: 0 No. (%)

Q: And the “Leukopenia, entinostat-related AE of all grades” value [1, 4]?
A: 7 (58.3) No. (%)

Q: And the “Limb pain, entinostat-related AE of all grades” value [1, 4]?
A: 0 No. (%)

Q: What about the “Neutropenia, entinostat-related AE of all grades” value [1, 4] of the same compound?
A: 4(33.3) No. (%)

Q: What about the “Palpitation, entinostat-related AE of all grades” value [1, 4] of the same compound?
A: 2 (16.7) No. (%)

Q: What about the “Serum Ca^2+ decrease, entinostat-related AE of all grades” value [1, 4] of the same compound?
A: 0 No. (%)

Q: And the “Serum Na+ decrease, entinostat-related AE of all grades” value [1, 4]?
A: 0 No. (%)

Q: And the “Serum albumin decrease, entinostat-related AE of all grades” value [1, 4]?
A: 0 No. (%)

Q: What about the “Serum phosphate decrease, entinostat-related AE of all grades” value [1, 4] of the same compound?
A: 0 No. (%)

Q: And the “Serum urea increase, entinostat-related AE of all grades” value [1, 4]?
A: 0 No. (%)

Q: What about the “Thrombocytopenia, entinostat-related AE of all grades” value [1, 4] of the same compound?
A: 2 (16.7) No. (%)

Q: And the “Γ-GT elevation, entinostat-related AE of all grades” value [1, 4]?
A: 2 (16.7) No. (%)

Q: What about the “α-HBDH elevation, entinostat-related AE of all grades” value [1, 4] of the same compound?
A: 2 (16.7) No. (%)

Q: And the “AKP elevation, entinostat-related AE of all grades” value [1, 5]?
A: 0 No. (%)

Q: What about the “ALT elevation, entinostat-related AE of all grades” value [1, 5] of the same compound?
A: 0 No. (%)

Q: And the “AST elevation, entinostat-related AE of all grades” value [1, 5]?
A: 0 No. (%)

Q: And the “Abdominal pain, entinostat-related AE of all grades” value [1, 5]?
A: 0 No. (%)

Q: What about the “Anemia, entinostat-related AE of all grades” value [1, 5] of the same compound?
A: 0 No. (%)

Q: What about the “Back pain, entinostat-related AE of all grades” value [1, 5] of the same compound?
A: 0 No. (%)

Q: What about the “Chest pain, entinostat-related AE of all grades” value [1, 5] of the same compound?
A: 0 No. (%)

Q: And the “Creatine increase, entinostat-related AE of all grades” value [1, 5]?
A: 0 No. (%)

Q: And the “Creatinine phosphokinase increase, entinostat-related AE of all grades” value [1, 5]?
A: 0 No. (%)

Q: And the “Debilitation, entinostat-related AE of all grades” value [1, 5]?
A: 0 No. (%)

Q: What about the “Diarrhea, entinostat-related AE of all grades” value [1, 5] of the same compound?
A: 0 No. (%)

Q: What about the “Fatigue, entinostat-related AE of all grades” value [1, 5] of the same compound?
A: 0 No. (%)

Q: And the “Flatulence, entinostat-related AE of all grades” value [1, 5]?
A: 0 No. (%)

Q: And the “Headache, entinostat-related AE of all grades” value [1, 5]?
A: 0 No. (%)

Q: What about the “Hypoalbuminemia, entinostat-related AE of all grades” value [1, 5] of the same compound?
A: 0 No. (%)

Q: And the “Hypocalcemia, entinostat-related AE of all grades” value [1, 5]?
A: 0 No. (%)

Q: And the “Hypokalemia, entinostat-related AE of all grades” value [1, 5]?
A: 0 No. (%)

Q: And the “Hypoproteinemia, entinostat-related AE of all grades” value [1, 5]?
A: 0 No. (%)

Q: And the “LDH increase, entinostat-related AE of all grades” value [1, 5]?
A: 0 No. (%)

Q: And the “Leukopenia, entinostat-related AE of all grades” value [1, 5]?
A: 0 No. (%)

Q: What about the “Limb pain, entinostat-related AE of all grades” value [1, 5] of the same compound?
A: 0 No. (%)

Q: And the “Nausea, entinostat-related AE of all grades” value [1, 5]?
A: 0 No. (%)

Q: And the “Neutropenia, entinostat-related AE of all grades” value [1, 5]?
A: 2 (66.7) No. (%)

Q: What about the “Palpitation, entinostat-related AE of all grades” value [1, 5] of the same compound?
A: 0 No. (%)

Q: What about the “Serum Ca^2+ decrease, entinostat-related AE of all grades” value [1, 5] of the same compound?
A: 0 No. (%)

Q: And the “Serum Na+ decrease, entinostat-related AE of all grades” value [1, 5]?
A: 0 No. (%)

Q: And the “Serum albumin decrease, entinostat-related AE of all grades” value [1, 5]?
A: 0 No. (%)

Q: What about the “Serum phosphate decrease, entinostat-related AE of all grades” value [1, 5] of the same compound?
A: 0 No. (%)

Q: What about the “Serum urea increase, entinostat-related AE of all grades” value [1, 5] of the same compound?
A: 0 No. (%)

Q: And the “Thrombocytopenia, entinostat-related AE of all grades” value [1, 5]?
A: 0 No. (%)

Q: What about the “Γ-GT elevation, entinostat-related AE of all grades” value [1, 5] of the same compound?
A: 0 No. (%)

Q: And the “α-HBDH elevation, entinostat-related AE of all grades” value [1, 5]?
A: 0 No. (%)

Q: What about the “Patients with entinostat-related AEs” value ([1]; Stage I, all 19 patients) of the same compound?
A: 100%

Q: And the “Dose-limiting toxicity (DLT) in Stage I” value ([1]; all dose groups (3, 5, 7 mg/week))?
A: no patients experienced a DLT; also recorded: no DLT events occurred

Q: And the “Grade 3/4 neutropenia” value [1, 6]?
A: 31.6%

Q: And the “Grade 3/4 thrombocytopenia” value [1, 6]?
A: 15.8%

Q: What about the “Median tolerance limit (MLT)” value ([1]; throughout the trial, up to 7 mg/week) of the same compound?
A: not achieved

Q: And the “Clinical response: CR (number of patients)” value (from here on “Clinical response: CR”) ([2]; 3 mg (n = 2))?
A: 0

Q: And the “Clinical response: PD (number of patients)” value (“Clinical response: PD” below) ([2]; 3 mg (n = 2))?
A: 1

Q: And the “Clinical response: PR (number of patients)” value (shortened to “Clinical response: PR”) ([2]; 3 mg (n = 2))?
A: 0

Q: What about the “Clinical response: SD (number of patients)” value (“Clinical response: SD” for short) ([2]; 3 mg (n = 2)) of the same compound?
A: 1

Q: And the “Clinical response: CR” value ([2]; 5 mg (n = 9))?
A: 0

Q: What about the “Clinical response: PD” value ([2]; 5 mg (n = 9)) of the same compound?
A: 6

Q: What about the “Clinical response: PR” value ([2]; 5 mg (n = 9)) of the same compound?
A: 2

Q: What about the “Clinical response: SD” value ([2]; 5 mg (n = 9)) of the same compound?
A: 1

Q: What about the PFS ([2]; 5 mg group, from first dose of entinostat, 95% CI: 78–201) of the same compound?
A: 85.5 days

Q: What about the “Clinical response: CR” value ([2]; 7 mg→5 mg (n = 3)) of the same compound?
A: 0

Q: What about the “Clinical response: PD” value ([2]; 7 mg→5 mg (n = 3)) of the same compound?
A: 2

Q: And the “Clinical response: PR” value ([2]; 7 mg→5 mg (n = 3))?
A: 0

Q: What about the “Clinical response: SD” value ([2]; 7 mg→5 mg (n = 3)) of the same compound?
A: 1

Q: And the “Overall response rate (ORR, CR+PR)” value ([2]; 14 evaluated patients, 2/14)?
A: 14.3%

Q: What about the “Patients achieving CR” value ([2]; 14 evaluated patients, all cohorts) of the same compound?
A: none

Q: And the “Patients with stable disease” value ([2]; 14 evaluated patients, all three treatment groups)?
A: Three

Q: And the “Patients with PD” value ([2]; 14 evaluated patients, three groups)?
A: Nine

Q: What about the “Patients with stable disease (> 12 weeks)” value ([2]; extended treatment stage, entinostat 3 or 5 mg/week + exemestane 25 mg/day) of the same compound?
A: three

Q: And the “ORR (CR+PR)” value ([3]; 21 patients, entinostat 5 mg + exemestane 25 mg, 95% CI: 1.17–30.38)?
A: 9.52%

Q: And the “Clinical benefit rate (CBR, CR+PR+SD over 24 weeks)” value ([3]; 21 patients, entinostat 5 mg + exemestane 25 mg, 95% CI: 21.82–65.98)?
A: 42.86%

Q: What about the Median progression-free survival ([3]; additional 21 patients, entinostat 5 mg/week + exemestane 25 mg/day) of the same compound?
A: 9.41 months
